Tests used:
ABHD16A [1] = target: T1, ABHD16A (Homo sapiens, UniProt O95870); test: PS substrate; type: biochemical; details: 95% interval for the reported IC50 value, human ABHD16A PS lipase activity
T1 sequence (O95870 1-558): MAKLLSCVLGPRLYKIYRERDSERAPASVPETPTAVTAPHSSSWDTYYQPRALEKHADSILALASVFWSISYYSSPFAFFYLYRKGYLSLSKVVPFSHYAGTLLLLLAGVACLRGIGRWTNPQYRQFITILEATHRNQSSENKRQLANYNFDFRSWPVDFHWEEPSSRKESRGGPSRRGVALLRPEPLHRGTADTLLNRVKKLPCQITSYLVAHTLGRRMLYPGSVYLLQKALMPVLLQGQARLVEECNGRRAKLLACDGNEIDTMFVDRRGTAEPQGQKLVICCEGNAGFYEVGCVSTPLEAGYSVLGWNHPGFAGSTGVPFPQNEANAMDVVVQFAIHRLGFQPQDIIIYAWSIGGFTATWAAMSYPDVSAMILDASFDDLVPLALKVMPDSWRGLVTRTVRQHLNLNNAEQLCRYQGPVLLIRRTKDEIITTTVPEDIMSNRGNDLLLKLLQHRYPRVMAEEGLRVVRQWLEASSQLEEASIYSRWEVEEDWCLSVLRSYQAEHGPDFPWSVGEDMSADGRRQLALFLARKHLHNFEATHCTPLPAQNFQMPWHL

ABHD16A [2] = target: T1, ABHD16A; test: biochemical; type: binding
mouse ABHD16A = target: T2, mouse ABHD16A (Mus musculus, UniProt Q9Z1Q2); test: competitive gel-based ABPP, mouse ABHD16A-transfected HEK293T proteome; type: binding
T2 sequence (Q9Z1Q2 1-558): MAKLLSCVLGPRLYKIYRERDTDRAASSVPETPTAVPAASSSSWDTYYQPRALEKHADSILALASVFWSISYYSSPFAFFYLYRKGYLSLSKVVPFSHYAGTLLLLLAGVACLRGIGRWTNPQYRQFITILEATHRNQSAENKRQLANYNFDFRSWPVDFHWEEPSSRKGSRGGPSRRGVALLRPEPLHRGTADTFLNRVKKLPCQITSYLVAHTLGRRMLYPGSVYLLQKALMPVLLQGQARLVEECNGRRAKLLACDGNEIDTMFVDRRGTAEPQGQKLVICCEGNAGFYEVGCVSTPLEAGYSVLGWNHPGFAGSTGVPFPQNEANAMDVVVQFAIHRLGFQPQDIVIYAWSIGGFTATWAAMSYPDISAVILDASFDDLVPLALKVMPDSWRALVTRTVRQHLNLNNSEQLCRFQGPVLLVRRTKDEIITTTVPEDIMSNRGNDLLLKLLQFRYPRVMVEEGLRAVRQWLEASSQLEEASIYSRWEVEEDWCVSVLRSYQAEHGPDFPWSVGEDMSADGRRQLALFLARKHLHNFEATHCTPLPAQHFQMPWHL

ABHD16A [3] = target: T1, ABHD16A; test: competitive gel-based ABPP, K562 cells treated in situ; type: cell-based; details: in situ IC50 for ABHD16A, 4 h treatment, 37 °C
ABHD16A [4] = target: T1, ABHD16A; test: ABPP-SILAC of serine hydrolase activities in COLO205 cells treated in situ; type: cell-based; details: 1 μM, 4 h, 37 °C
[5] = tested on: additional off-targets (serine hydrolase activities); test: as above; type: cell-based, human; details: 1 μM, 4 h, 37 °C
COLO205 cells = test: LC-MS-based lipid profiling of treated cells; type: cell-based, human; details: COLO205, 1 μM, 4 h
Method in brief: (§1)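 Cells grown in RPMI 1640 with 10% FCS and penicillin-streptomycin. 3 x 10^6 cells washed, then exposed to test compound (1 μM) or DMSO for 4 h at 37 °C, 5% CO2, in serum-free, phenol red-free RPMI. Media and cells extracted with 2:1 CHCl3:MeOH plus internal standards. Lipids quantified by LC-MS MRM (ESI) as peak area versus unnatural internal standard, normalized to cell number.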

[6] = tested on: PS lipase activity of human LCLs; test: PS lipase activity of membrane proteomes of lymphoblast cell lines; type: biochemical; details: 1 µM, 30 min, 37 °C; all LCL samples
Method in brief: (§2)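 Membrane proteome (20 μg) incubated with 100 μM lipid substrate in PBS (100 μL), shaking, […] for 30 min. Quenched with 2:1 CHCl3:MeOH and internal standard, then extracted twice. Product quantified by LC-QTOF-MS, ESI negative mode, as peak area relative to internal standard. Non-enzymatic rate from heat-denatured proteome (95 °C, 15 min) subtracted.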

[7] = tested on: human lymphoblast cell lines (LCLs); test: targeted LC-MS analysis of lyso-PS in LCLs; type: cell-based; details: 1 μM, 4 h
Method in brief: as §1

ABHD16A [8] = target: T1, ABHD16A; test: gel-based ABPP of LCLs treated in situ; type: cell-based; details: 1 µM, 4 h in situ
[9] = tested on: PS lipase activity of mouse peritoneal macrophages; test: PS lipase activity of membrane proteomes of peritoneal macrophages; type: biochemical; details: vehicle- and LPS-stimulated macrophages; 1 µM, 30 min, 37 °C
Method in brief: as §2

[10] = tested on: thioglycollate-elicited mouse peritoneal macrophages; test: cellular and secreted lyso-PS of thioglycollate-elicited peritoneal macrophages; type: cell-based; details: 4 h
Method in brief: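 Thioglycollate-elicited peritoneal macrophages from wild-type, ABHD12−/− or ABHD16A−/− mice. 2 x 10^6 cells plated and adhered 2 h at 37 °C. Washed, then test compound (1 μM) or DMSO given for 4 h in serum-free, phenol red-free RPMI. LPS 5 μg/mL in PBS for 7 h. Media (4 mL) and cells extracted with CHCl3:MeOH. Lipids quantified by LC-MS MRM against internal standards, normalized to cell number.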

[11] = tested on: thioglycollate-elicited mouse peritoneal macrophages; test: secreted cytokines of thioglycollate-elicited peritoneal macrophages; type: cell-based; details: 4 h
Method in brief: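 Peritoneal macrophages elicited by thioglycollate from wild-type, ABHD12−/− or ABHD16A−/− mice. 2 x 10^6 cells allowed to adhere 2 h, then washed. Test compound (1 μM) or DMSO applied for 4 h in serum-free, phenol red-free RPMI, then LPS (5 μg/mL, 7 h, in PBS). Cytokines measured in 0.5 mL harvested medium by mouse single-analyte ELISA.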

[12] = target: T3, ABHD16A (WT and S355A mutant) (Homo sapiens, UniProt O95870); test: activity-dependent labeling of ABHD16A in transfected HEK293T cell lysates; type: binding; details: 0.2 µM, 30 min, 37 °C
T3 sequence (O95870 1-558): T1 sequence (O95870 1-558)

ABHD12 = details: read-out: IC50, competitive ABPP; brain serine hydrolases; cited from earlier work
ABHD16A/BAT5 = details: read-out: IC50, competitive ABPP; uncharacterized 60 kDa membrane enzyme tentatively identified as ABHD16A/BAT5; cited from earlier work
[13] = ABHD12−/− macrophages, pre-treatment 1 μM
[14] = ABHD16A−/− macrophages, basal or LPS stimulation, 1 µM
[15] = wild-type macrophages, pre-treatment 1 μM, LPS 5 μg/mL, 7 h

## CCCCCCCCCCCCCC1OC(=O)/C1=C\CCCCC(N)=O (centres unmarked) [KC01]
ABHD16A [1]
  IC50: 69 to 105 nM
ABHD16A [2]
  IC50: 200 to 500 nM
Mouse ABHD16A
  IC50: 200 to 500 nM
ABHD16A [3]
  IC50: ~300 nM
ABHD16A [4]
  light:heavy ratio for ABHD16A (ABPP-SILAC): 0.02
[5]
  partial inhibition of a handful of additional off-targets (ABPP-SILAC): 50–80%
COLO205 cells
  cellular lyso-PSs versus DMSO-treated control cells: significant reductions
  other lipids (PSs, PCs, PEs, lyso-PCs, lyso-PEs, MAGs): No changes
COLO205 cells; serum-free media
  secreted lyso-PSs (18:1 and 18:0): decreased
[6]
  PS lipase activity of LCL membrane proteomes: inhibited
[7]; PHARC subject-derived LCL
  secreted lyso-PSs of the ABHD12-null LCL: significantly lowered
[7]; all LCLs
  cellular lyso-PSs of LCLs: decreased cellular lyso-PSs
ABHD16A [8]
  inhibition of ABHD16A in LCLs by gel-based ABPP: confirmed inhibition
[9]
  PS lipase activity of macrophage membrane proteomes: blocked
[10]; [13]
  LPS-induced increases in lyso-PSs: blocked
[10]; [14]
  cellular or secreted lyso-PS and other measured lipids: no changes
[10]; [15]
  basal and LPS-induced increases in cellular and secreted lyso-PSs: reduced
[11]; [13]
  LPS-induced increases in cytokine secretion: blocked
[11]; [14]
  secreted proinflammatory cytokines (IL-6 and TNF-α): no changes
[11]; [15]
  LPS-induced cytokine release: significantly blunted

## CCCCCCCCCCCCCC1OC(=O)/C1=C\CCCC(=O)NCCCCCNC(=O)c1ccc(-c2c3ccc(=[N+](C)C)cc-3oc3cc(N(C)C)ccc23)c(C(=O)[O-])c1 (centres unmarked) [WHP01]
[12]
  labeling of ABHD16A by fluorescent probe: labeled WT-ABHD16A but not the catalytic serine S355A mutant

## CCCCCCCCCCC[C@@H](C[C@@H]1OC(=O)[C@H]1CCCCCC)OC(=O)[C@H](CC(C)C)NC=O [THL, tetrahydrolipstatin]
ABHD12
  IC50: ~100 nM
ABHD16A/BAT5
  IC50: ~100 nM

From article PMC4301979 (Nature chemical biology, 2015)
